Source: the M2OR odorant receptor database

Target: T1, OR2A1 (Homo sapiens) (UniProt Q8NGT9)
T1 sequence (whole entry): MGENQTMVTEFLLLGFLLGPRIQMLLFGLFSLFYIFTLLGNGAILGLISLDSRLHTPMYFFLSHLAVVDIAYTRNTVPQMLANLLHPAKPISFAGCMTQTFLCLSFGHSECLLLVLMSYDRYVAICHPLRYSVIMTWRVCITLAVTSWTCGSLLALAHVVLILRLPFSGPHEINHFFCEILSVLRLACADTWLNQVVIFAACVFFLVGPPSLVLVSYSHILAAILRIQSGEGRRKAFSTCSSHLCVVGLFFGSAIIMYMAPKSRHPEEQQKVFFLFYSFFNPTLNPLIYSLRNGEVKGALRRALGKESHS
Conditions: stereoisomer not certain
Summary of the method: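 Transient luciferase assays in mammalian cell lines were common, though methods varied by source. The values come from published papers and their supplementary material, with extra details from the original authors when needed. Responsive refers to a measured signal the original authors judged statistically different from baseline, and non-responsive (inactive) to the remainder.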
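Note: active if original authors judged signal statistically different from baseline.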

Odorant receptor agonist call, inactive:
CCCCCCCCCCCC(=O)O, CCCCC(=O)C(C)=O, COc1ccc2[nH]cc(CCNC(C)=O)c2c1, CCCCCCC(=O)[O-].[H+], CCCCCCCCCC(=O)OC, CCC(O)CC, CC(=O)O, CCC(C)CO (stereo not drawn), Cc1cccc(C)c1C, Cc1cnc(C)cn1, CCCCCCCCCCCCCCC(=O)O, CCCCCCCC(=O)OCC, CCCCCCCCCCCCCC(=O)OCC, CCCCCCCCCCCCCC(=O)O, CCCCCCCC(=O)[O-].[H+], CC(O)C(=O)[O-].[H+] (stereo not drawn), CCCCCCCCCCCCCCCCCC(=O)OCC, CCCCOCC(C)O (stereo not drawn), C=C(C)C1CC=C(C)CC1 (stereo not drawn), CCCCCCCCCC(=O)OCC, CCCCCCCCCCCCCC(=O)OC, CCCCCCCCCCCCCCCCCC(=O)[O-].[H+], C=C1CCC2CC1C2(C)C (stereo not drawn), O=c1ccc2ccccc2o1, CCCCCCCCCCCCCCCC(=O)[O-].[H+], Cc1ccc(C(C)C)cc1, CCCCCCCCCCCCCCCCCC(=O)OC, CCCCCCCCCCCCCCCC(=O)OC
